Assay results taken from ChEMBL document CHEMBL4765436, “Discovery, structure-activity relationship study and biological evaluation of 2-thioureidothiophene-3-carboxylates as a novel class of C-X-C chemokine receptor 2 (CXCR2) antagonists” (Eur J Med Chem, 2020).
Activity calls are given as the source filed them. No cut-off for these calls is given here.

Key:
[1] = molecular target: C-X-C chemokine receptor type 4 (Homo sapiens, UniProt P61073); test: Antagonist activity at CXCR4 (unknown origin) expressed in U2OS cells cotransfected with beta-arrestin/TEV protease fusion protein and beta-lactamase assessed as inhibition of SDF1-alpha-induced beta arrestin2 recruitment preincubated for 30 mins followed by SDF1-alpha stimulation and measured after 5 hrs by FRET based fluorescence/Tango assay
[2] = molecular target: T1, C-X-C chemokine receptor type 2 (Homo sapiens, UniProt P25025); test: Antagonist activity at CXCR2 (unknown origin) expressed in U2OS cells cotransfected with beta-arrestin/TEV protease fusion protein and beta-lactamase assessed as inhibition of CXCL8-induced beta arrestin2 recruitment preincubated for 30 mins followed by CXCL8 stimulation and measured after 5 hrs by FRET based fluorescence/Tango assay; type: cell-based
T1 sequence (P25025 whole entry): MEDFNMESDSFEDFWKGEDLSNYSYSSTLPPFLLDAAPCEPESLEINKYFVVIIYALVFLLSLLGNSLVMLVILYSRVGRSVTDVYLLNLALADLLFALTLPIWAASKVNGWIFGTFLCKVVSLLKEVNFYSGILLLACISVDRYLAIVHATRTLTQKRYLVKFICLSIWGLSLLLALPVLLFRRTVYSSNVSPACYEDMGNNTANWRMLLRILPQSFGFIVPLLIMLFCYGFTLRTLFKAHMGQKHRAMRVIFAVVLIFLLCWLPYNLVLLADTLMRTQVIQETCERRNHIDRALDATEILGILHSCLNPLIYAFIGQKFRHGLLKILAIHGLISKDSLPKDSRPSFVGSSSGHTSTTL

[3] = molecular target: T2, C-X-C chemokine receptor type 2 (Homo sapiens) (UniProt P25025); test: Antagonist activity at CXCR2 (unknown origin) expressed in HEK293T cells cotransfected with GFP assessed as inhibition of CXCL8-induced cJUN phosphorylation at 10 to 30 uM post CXCL8 treatment by immunoblot assay; type: cell-based; conditions: dose 10-30 µM
T2 sequence (whole entry): T1 sequence (P25025 whole entry)
How it was run: (§1)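 293T-CXCR2-GFP cells (5 x 10^5/well) were attached overnight, treated with compounds and lysed in RIPA buffer with protease/phosphatase inhibitors. Lysates were normalized by BCA and resolved on 10% SDS-PAGE. Blots were probed overnight at 4 °C with antibodies (1:500-1:1000) to p-ERK1/2, p-JNK, p-cJUN or p-p38, then with a fluorescent secondary antibody, and imaged by infrared imaging.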

[4] = tested on: SK-OV-3; test: Inhibition of colony formation in human SK-OV-3 cells at 8.9 to 20 uM incubated for 7 to 10 days in presence of doxorubicin by crystal violet staining based assay; type: functional, cell-based; conditions: dose 8.9-20 µM, time 7-10 day
How it was run: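 Colony formation: cells were seeded at 300/well, attached overnight, then treated with compounds for 7-10 days until colonies formed in DMSO wells. Colonies were stained with 0.05% crystal violet for 30 min and washed with water.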

[5] = molecular target: T3, Translocator protein (Homo sapiens, UniProt P30536); test: Inhibition of PBR (unknown origin) by radioligand binding assay
How it was run: (§2)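 Secondary radioligand binding assay determining equilibrium binding affinity (Ki).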

[6] = molecular target: T2, C-X-C chemokine receptor type 2 (Homo sapiens); test: Antagonist activity at CXCR2 (unknown origin) expressed in HEK293T cells cotransfected with GFP assessed as inhibition of CXCL8-induced AKT phosphorylation at 10 to 30 uM post CXCL8 treatment by immunoblot assay; type: cell-based; conditions: dose 10-30 µM
[7] = molecular target: T2, C-X-C chemokine receptor type 2 (Homo sapiens); test: Antagonist activity at CXCR2 (unknown origin) expressed in HEK293T cells cotransfected with GFP assessed as inhibition of CXCL8-induced JNK phosphorylation at 10 to 30 uM post CXCL8 treatment by immunoblot assay; type: cell-based; conditions: dose 10-30 µM
How it was run: as §1

[8] = molecular target: T3, Translocator protein; test: Inhibition of PBR (unknown origin) at 10 uM by radioligand binding assay relative to control
How it was run: (§3)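 Primary radioligand binding screen across 50 GPCRs at a single concentration of 10 μM. Compounds with ≥50% inhibition went on to secondary binding.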

[9] = molecular target: T4, Alpha-2A adrenergic receptor (Homo sapiens) (UniProt P08913); test: Inhibition of alpha 2a-adrenergic receptor (unknown origin) at 10 uM by radioligand binding assay relative to control
T4 sequence (whole entry): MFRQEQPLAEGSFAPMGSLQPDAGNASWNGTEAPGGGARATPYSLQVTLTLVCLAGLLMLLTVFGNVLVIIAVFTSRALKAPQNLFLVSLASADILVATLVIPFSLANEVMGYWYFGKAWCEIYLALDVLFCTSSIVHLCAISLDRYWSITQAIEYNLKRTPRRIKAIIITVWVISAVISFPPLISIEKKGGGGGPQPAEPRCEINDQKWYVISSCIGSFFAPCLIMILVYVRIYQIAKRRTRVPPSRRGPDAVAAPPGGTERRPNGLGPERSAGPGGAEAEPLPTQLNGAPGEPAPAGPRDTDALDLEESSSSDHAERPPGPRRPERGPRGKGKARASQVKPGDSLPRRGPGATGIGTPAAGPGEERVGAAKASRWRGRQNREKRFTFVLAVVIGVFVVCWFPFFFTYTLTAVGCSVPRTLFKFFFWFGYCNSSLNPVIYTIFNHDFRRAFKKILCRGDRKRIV
How it was run: as §3

[10] = molecular target: T2, C-X-C chemokine receptor type 2 (Homo sapiens); test: Antagonist activity at CXCR2 (unknown origin) expressed in HEK293T cells cotransfected with GFP assessed as inhibition of CXCL8-induced p38 phosphorylation at 10 to 30 uM post CXCL8 treatment by immunoblot assay; type: cell-based; conditions: dose 10-30 µM
How it was run: as §1

[11] = molecular target: T2, C-X-C chemokine receptor type 2 (Homo sapiens); test: Antagonist activity at CXCR2 (unknown origin) expressed in HEK293T cells cotransfected with GFP and p22F assessed as inhibition of CXCL8-reduced cAMP production at 10 uM incubated for 10 mins followed by CXCL8 stimulation and measured after 10 mins by luminescence based assay; type: functional, cell-based; conditions: time 20.0 min
How it was run: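 293T-CXCR2-GFP-p22F cells express a cAMP-sensitive firefly luciferase. They were seeded at 30000 cells/well overnight in CO2-independent medium with 10% FBS, then incubated with 1% cAMP reagent for 2 h at 37 °C. Cells were pretreated with compound for 10 min, given CXCL8 (50 nM) for 10 min, then stimulated with forskolin (50 μM) until maximal signal (~80 min). Luminescence read-out.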

[12] = tested on: U2OS; test: Antimigratory activity against human U2OS cells overexpressing CXCR2/bla assessed as reduction in CXCL8-mediated wound closure at 10 uM incubated for 20 mins followed by CXCL8 stimulation and measured after 24 hrs by Giemsa staining based scratch wound healing assay; type: functional, cell-based; conditions: time 24.3 hrs
How it was run: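 CXCR2-bla U2OS cells were seeded at 35000/well in DMEM with 1% FBS overnight and scratched with a pipette tip. Compounds (10 μM) were added for 20 min, then CXCL8 (60 nM) for 24 h; unstimulated wells served as control. Cells were methanol-fixed, Giemsa-stained and imaged by transmitted light. Two independent experiments were run in duplicate.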

[13] = molecular target: T2, C-X-C chemokine receptor type 2 (Homo sapiens); test: Antagonist activity at CXCR2 (unknown origin) expressed in HEK293T cells cotransfected with GFP assessed as inhibition of CXCL8-induced ERK1/2 phosphorylation pretreated at 10 to 30 uM followed by treated with CXCL8 by immunoblot assay; type: cell-based; conditions: filed as antagonist, dose 10-30 µM
How it was run: as §1

[14] = molecular target: T5, Alpha-2A adrenergic receptor (Homo sapiens, UniProt P08913); test: Inhibition of alpha 2a-adrenergic receptor (unknown origin) by radioligand binding assay
T5 sequence (P08913 whole entry): T4 sequence (whole entry)
How it was run: as §2

C-X-C chemokine receptor type 4, sequence (P61073 whole entry, the tested form may be a part): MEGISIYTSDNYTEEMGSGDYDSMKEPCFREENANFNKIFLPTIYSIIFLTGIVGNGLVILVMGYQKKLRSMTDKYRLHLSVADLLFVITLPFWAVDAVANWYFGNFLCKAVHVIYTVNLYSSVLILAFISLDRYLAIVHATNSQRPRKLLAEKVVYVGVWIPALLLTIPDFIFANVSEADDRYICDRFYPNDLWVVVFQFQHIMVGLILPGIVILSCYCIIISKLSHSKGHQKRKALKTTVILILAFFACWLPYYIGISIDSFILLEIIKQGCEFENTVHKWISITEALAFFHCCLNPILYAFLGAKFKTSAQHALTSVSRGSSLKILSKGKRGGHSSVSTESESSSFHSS
T3 sequence (P30536 whole entry): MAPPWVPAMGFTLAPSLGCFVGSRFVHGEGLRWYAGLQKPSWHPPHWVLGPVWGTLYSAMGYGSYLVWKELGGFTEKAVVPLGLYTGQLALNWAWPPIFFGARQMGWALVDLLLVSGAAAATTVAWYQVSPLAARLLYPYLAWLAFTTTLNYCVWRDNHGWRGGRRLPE

SMILES | IC50 [1] [µM] | IC50 [2] [µM] | further results
CC1CCCc2sc(NC(=S)Nc3ccccc3)c(C(=O)NCc3ccccc3)c21 (stereo unspecified) | > 30 | 2.5 | –
CCOC(=O)c1c(NC(=S)Nc2ccc(N)cc2)sc2c1C(C)CCC2 (stereo unspecified) | > 10 | > 30 | –
CC(C)(C)OC(=O)c1c(NC(=S)Nc2ccccc2)sc2c1COC(C)(C)C2 | > 10 | > 10 | –
CCOC(=O)NC(=S)Nc1sc2c(c1C(=O)OCC)C(C)CCC2 (stereo unspecified) | > 10 | 8.7 | –
CC(C)(C)OC(=O)c1c(NC(=S)Nc2ccccc2)sc2c1CCN(Cc1ccccc1)C2 | > 10 | > 10 | –
CC1CCCc2sc(NC(=S)Nc3ccccc3)c(C(=O)O)c21 (stereo unspecified) | > 10 | 6.7 | –
CCOC(=O)c1c(NC(=S)Nc2ccc(OC(F)(F)F)cc2)sc2c1C(C)CCC2 (stereo unspecified) | 12.7 | 2.2 | –
C[C@@H](NC(=S)Nc1sc2c(c1C(=O)OC(C)(C)C)CCOC2)c1ccccc1 | > 30 | 1.6 | Activity [3]: inactive; inhibition [4]: Active; Ki [5]: > 10 µM; Activity [6]: inactive; Activity [7]: inactive; inhibition [8]: 64%; inhibition [9]: 59%; Activity [10]: inactive; Activity [11]: inactive; inhibition [12]: Active; Activity [13]: Active; Ki [14]: > 10 µM
CC1CCCc2sc(NC(=S)Nc3ccccc3)c(C(=O)Nc3ccccc3)c21 (stereo unspecified) | > 10 | 2.7 | –
COc1ccc(NC(=S)Nc2sc3c(c2C(=O)OC(C)(C)C)CCOC3)cc1OC | > 10 | 3.4 | –

Now from value to molecule, other results behind:

IC50 [1] [µM] | IC50 [2] [µM] | SMILES | further results
9.3 | 2.7 | CC(C)OC(=O)c1c(NC(=S)Nc2ccccc2)sc2c1C(C)CCC2 (stereo unspecified) | –
> 10 | > 10 | CC1CCCc2sc(NC(=S)Nc3ccc(Oc4ccccc4)cc3)c(C(=O)OC(C)(C)C)c21 (stereo unspecified) | –
> 10 | > 10 | CC1CCCc2sc(NC(=S)Nc3ccc(N4CCN(C)CC4)cc3)c(C(=O)OC(C)(C)C)c21 (stereo unspecified) | –
> 10 | 2.7 | COc1cccc(NC(=S)Nc2sc3c(c2C(=O)OC(C)(C)C)C(C)CCC3)c1 (stereo unspecified) | –
> 10 | 7.7 | CCOC(=O)c1c(NC(=S)Nc2ccc(OC)c(OC)c2)sc2c1C(C)CCC2 (stereo unspecified) | –
11.5 | 4.4 | CCOC(=O)c1c(NC(=S)Nc2ccc(OC)cc2)sc2c1C(C)CCC2 (stereo unspecified) | –
> 10 | 6.4 | CCOC(=O)c1c(NC(=S)Nc2ccccc2)sc2c1C(C)CCC2 (stereo unspecified) | –
11.7 | > 30 | CCOC(=O)c1c(NC(=S)Nc2ccc(O)cc2)sc2c1C(C)CCC2 (stereo unspecified) | –
> 10 | 10.6 | CC1CCCc2sc(NC(=S)Nc3ccc(OC(F)(F)F)cc3)c(C(=O)OC(C)(C)C)c21 (stereo unspecified) | –
> 10 | 5.7 | COc1ccc(NC(=S)Nc2sc3c(c2C(=O)OC(C)(C)C)C(C)CCC3)cc1OC (stereo unspecified) | –
> 10 | 6.8 | CC1CCCc2sc(NC(=S)Nc3ccc(OC(C)(C)C)cc3)c(C(=O)OC(C)(C)C)c21 (stereo unspecified) | –
8.9 | 3 | CCOC(=O)c1c(NC(=S)Nc2cccc(OC)c2)sc2c1C(C)CCC2 (stereo unspecified) | –
